Laboratory results reported in ChEMBL document CHEMBL1649062, “Integration of lead optimization with crystallography for a membrane-bound ion channel target: discovery of a new class of AMPA receptor positive allosteric modulators” (J Med Chem, 2011).
Converted amounts (≈) assume the structure as drawn.

How the values were obtained:
Glutamate receptor 2 [1] = molecular target: T1, Glutamate receptor 2 (Homo sapiens, UniProt P42262); experiment: Allosteric modulation of human recombinant GluA2 receptor flip isoform expressed in HEK293 cells assessed as potentiation of glutamate-induced calcium influx by Fluo-4/FLIPR method; type: cell-based
T1 sequence (P42262 whole entry, canonical isoform): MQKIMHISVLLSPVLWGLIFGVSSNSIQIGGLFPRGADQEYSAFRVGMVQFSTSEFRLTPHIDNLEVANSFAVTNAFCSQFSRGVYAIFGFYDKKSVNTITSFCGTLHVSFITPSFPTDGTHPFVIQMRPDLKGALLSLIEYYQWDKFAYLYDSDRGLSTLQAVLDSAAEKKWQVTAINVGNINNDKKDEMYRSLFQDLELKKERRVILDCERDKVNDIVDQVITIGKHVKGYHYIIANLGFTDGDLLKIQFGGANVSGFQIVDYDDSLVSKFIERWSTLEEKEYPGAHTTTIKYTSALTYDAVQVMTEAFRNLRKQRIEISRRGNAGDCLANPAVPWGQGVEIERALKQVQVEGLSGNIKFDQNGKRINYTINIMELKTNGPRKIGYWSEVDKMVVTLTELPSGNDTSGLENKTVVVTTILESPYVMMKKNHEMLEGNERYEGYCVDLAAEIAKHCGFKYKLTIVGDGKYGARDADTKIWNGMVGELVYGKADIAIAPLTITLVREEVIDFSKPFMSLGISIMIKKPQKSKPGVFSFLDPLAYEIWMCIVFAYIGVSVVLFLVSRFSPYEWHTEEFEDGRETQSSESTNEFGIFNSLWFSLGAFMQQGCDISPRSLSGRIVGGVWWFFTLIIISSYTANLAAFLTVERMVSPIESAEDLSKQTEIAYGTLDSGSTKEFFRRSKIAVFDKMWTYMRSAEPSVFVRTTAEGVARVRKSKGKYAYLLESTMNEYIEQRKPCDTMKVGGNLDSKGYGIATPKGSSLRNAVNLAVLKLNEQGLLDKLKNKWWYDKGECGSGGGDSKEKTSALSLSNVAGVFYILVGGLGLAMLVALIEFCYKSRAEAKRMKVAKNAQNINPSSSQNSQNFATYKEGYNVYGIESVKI
Outline: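 Stable GluA2 flip (unedited) cell line grown in DMEM/F12 with 10% FBS and seeded to confluence 2-3 days before use. Cells washed in HEPES buffer (pH 7.3) and loaded with 2 μM Fluo-4 AM for 60 min at room temperature. On FLIPR, compound was added 5 min before 100 μM glutamate. pEC50 and asymptotic maximum are relative to the maximal response to cyclothiazide, n ≥ 3.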

[2] = Distribution coefficient, log D of the compound; type: physicochemical; conditions: octanol/water
[3] = Kinetic solubility of the compound in phosphate buffered saline of pH 7.4; type: physicochemical
Outline: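 Kinetic solubility: 10 mM DMSO stock, 5 μL diluted to 100 μL with pH 7.4 phosphate-buffered saline, equilibrated 1 h at room temperature, filtered, filtrate quantified by calibrated flow-injection chemiluminescent nitrogen detection.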

[4] = Inhibition of human CYP450 by fluorescence assay; type: ADME
Outline: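 Recombinant human CYP1A2, 2C9, 2C19, 2D6 and 3A4 bactosomes (0.1 mg/mL protein) preincubated 10 min at 37 °C in 50 mM potassium phosphate pH 7.4 with test compound (0.1–10 μM, methanol 3–4.5% final) and fluorogenic probe: ethoxyresorufin 0.5 μM (1A2), FCA 50 μM (2C9), BMC 10 μM (2C19), MMC 10 μM (2D6), DEF 1 μM or 7-BQ 25 μM (3A4). NADPH-regenerating system added; fluorescent metabolite read 10 min; rate as % control; IC50 fitted; triplicate.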

Glutamate receptor 2 [5] = molecular target: T1, Glutamate receptor 2; experiment: Allosteric modulation of human recombinant GluA2 receptor flip isoform expressed in HEK293 cells assessed as potentiation of glutamate-induced calcium influx by Fluo-4/FLIPR method relative to cyclothiazide; type: cell-based
Outline: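 Stable GluA2 flip (unedited) cells seeded to confluence 2-3 days before assay; washed in HEPES buffer (145 NaCl, 5 KCl, 2 CaCl2, 1 MgCl2, 5.5 glucose, pH 7.3), loaded with 2 μM Fluo4-AM 60 min at room temperature. FLIPR dual addition: compound 5 min before 100 μM glutamate; fluorescence rise expressed against maximal cyclothiazide response, fitted pEC50 and Asym max; n ≥ 3.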

Cytochrome P450 2C19 = Cytochrome P450 2C19 (Homo sapiens, UniProt P33261); experiment: Inhibition of human CYP2C19 by fluorescence assay; type: ADME
Cytochrome P450 2C19, sequence (P33261 whole entry): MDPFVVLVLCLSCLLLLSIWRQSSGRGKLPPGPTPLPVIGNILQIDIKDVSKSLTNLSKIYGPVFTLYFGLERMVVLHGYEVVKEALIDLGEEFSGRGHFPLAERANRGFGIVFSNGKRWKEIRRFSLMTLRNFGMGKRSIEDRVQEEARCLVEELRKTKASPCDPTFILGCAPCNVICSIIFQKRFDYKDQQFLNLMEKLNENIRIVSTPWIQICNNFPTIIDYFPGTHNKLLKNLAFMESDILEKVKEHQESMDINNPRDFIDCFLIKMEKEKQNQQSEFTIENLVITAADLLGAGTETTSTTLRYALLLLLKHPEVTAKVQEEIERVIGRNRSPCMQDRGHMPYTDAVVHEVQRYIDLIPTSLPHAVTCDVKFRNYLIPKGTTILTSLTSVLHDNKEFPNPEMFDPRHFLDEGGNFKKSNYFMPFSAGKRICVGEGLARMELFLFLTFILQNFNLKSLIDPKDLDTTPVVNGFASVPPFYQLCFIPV
Outline: (§1)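 Recombinant human CYP bactosomes (0.1 mg/mL) in 50 mM potassium phosphate pH 7.4, preincubated 10 min at 37 °C with test compound (0.1-10 μM, 7 concentrations) and fluorogenic substrate. Substrates: ethoxyresorufin 0.5 μM (1A2), FCA 50 μM (2C9), BMC 10 μM (2C19), MMC 10 μM (2D6), DEF 1 μM or 7-BQ 25 μM (3A4). Reaction started with NADPH regenerating system; metabolite formation read over 10 min. IC50 from percent of control rate; miconazole control; triplicate.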

Cytochrome P450 2C9 = Cytochrome P450 2C9 (Homo sapiens, UniProt P11712); experiment: Inhibition of human CYP2C9 by fluorescence assay; type: ADME; outline: as §1
Cytochrome P450 2C9, sequence (P11712 whole entry): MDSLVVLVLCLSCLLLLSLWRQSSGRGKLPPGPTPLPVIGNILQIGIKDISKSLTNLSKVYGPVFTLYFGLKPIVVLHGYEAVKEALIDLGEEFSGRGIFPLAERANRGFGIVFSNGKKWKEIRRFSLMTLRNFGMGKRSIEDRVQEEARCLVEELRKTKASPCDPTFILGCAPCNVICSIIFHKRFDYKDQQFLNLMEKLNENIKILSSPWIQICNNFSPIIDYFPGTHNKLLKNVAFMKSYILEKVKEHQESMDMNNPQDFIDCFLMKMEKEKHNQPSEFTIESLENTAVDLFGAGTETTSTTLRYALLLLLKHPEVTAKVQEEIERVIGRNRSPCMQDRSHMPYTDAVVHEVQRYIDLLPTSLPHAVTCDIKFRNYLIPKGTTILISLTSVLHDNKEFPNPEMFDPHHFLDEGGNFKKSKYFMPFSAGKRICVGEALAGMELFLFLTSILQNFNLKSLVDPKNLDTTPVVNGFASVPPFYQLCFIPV

Cytochrome P450 3A4 = Cytochrome P450 3A4 (Homo sapiens, UniProt P08684); experiment: Inhibition of human CYP3A4 by fluorescence assay; type: ADME; outline: as §1
Cytochrome P450 3A4, sequence (P08684 whole entry): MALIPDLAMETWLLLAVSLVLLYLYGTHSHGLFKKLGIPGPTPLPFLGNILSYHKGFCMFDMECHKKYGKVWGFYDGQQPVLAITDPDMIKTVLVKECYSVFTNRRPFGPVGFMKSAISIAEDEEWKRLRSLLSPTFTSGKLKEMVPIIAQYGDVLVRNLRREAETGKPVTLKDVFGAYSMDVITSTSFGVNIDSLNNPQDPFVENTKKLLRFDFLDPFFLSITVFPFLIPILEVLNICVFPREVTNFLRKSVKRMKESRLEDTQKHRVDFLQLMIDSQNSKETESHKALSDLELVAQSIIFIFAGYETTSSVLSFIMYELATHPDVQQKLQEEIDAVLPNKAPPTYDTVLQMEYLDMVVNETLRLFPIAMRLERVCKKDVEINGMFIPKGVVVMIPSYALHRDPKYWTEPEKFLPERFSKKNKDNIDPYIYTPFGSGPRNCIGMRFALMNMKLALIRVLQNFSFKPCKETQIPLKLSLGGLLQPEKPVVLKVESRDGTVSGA

[6] = AUC ( 0 to t) in rat at 3 mg/kg, po; type: ADME, organism-based, Plasma; set-up: dose 3 mg/kg, route oral; conditions: plasma
[7] = Cmax in rat at 3 mg/kg, po; type: ADME, organism-based; set-up: dose 3 mg/kg, route oral; conditions: in vivo
[8] = Clearance in rat at 3 mg/kg, po; type: ADME, organism-based; set-up: dose 3 mg/kg, route oral; conditions: in vivo
Outline: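 Rats dosed orally at 3 mg/kg; blood sampled via the hepatic portal vein and heart. Estimated clearance derived from in vivo hepatic extraction, taking rat liver blood flow as 85 (mL/min)/kg.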

[9] = Plasma protein binding in rat at 3 mg/kg, po; type: ADME, organism-based; set-up: dose 3 mg/kg, route oral; conditions: read-out: PPB (converted)
Brain = experiment: Brain tissue binding in rat at 3 mg/kg, po; type: ADME, organism-based; set-up: dose 3 mg/kg, route oral; conditions: in vivo
[10] = Apparent permeability of the compound; type: ADME; conditions: not told
Outline: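 Artificial membrane permeability: donor holds 10 mM sample in pH 7.05 phosphate buffer with 0.5% hydroxypropylcyclodextrin. Membrane is 1.8% phosphatidylcholine and 1% cholesterol in decane. Donor and acceptor concentrations measured by LCMS after 3 h at room temperature; permeability expressed in nm/s.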

in vivo = conditions: rat, po, 3 mg/kg
Cytochrome P450 1A2 = molecular target: T2, Cytochrome P450 1A2 (Homo sapiens, UniProt P05177); experiment: Inhibition of human CYP1A2 by fluorescence assay; type: ADME; outline: as §1
T2 sequence (P05177 whole entry): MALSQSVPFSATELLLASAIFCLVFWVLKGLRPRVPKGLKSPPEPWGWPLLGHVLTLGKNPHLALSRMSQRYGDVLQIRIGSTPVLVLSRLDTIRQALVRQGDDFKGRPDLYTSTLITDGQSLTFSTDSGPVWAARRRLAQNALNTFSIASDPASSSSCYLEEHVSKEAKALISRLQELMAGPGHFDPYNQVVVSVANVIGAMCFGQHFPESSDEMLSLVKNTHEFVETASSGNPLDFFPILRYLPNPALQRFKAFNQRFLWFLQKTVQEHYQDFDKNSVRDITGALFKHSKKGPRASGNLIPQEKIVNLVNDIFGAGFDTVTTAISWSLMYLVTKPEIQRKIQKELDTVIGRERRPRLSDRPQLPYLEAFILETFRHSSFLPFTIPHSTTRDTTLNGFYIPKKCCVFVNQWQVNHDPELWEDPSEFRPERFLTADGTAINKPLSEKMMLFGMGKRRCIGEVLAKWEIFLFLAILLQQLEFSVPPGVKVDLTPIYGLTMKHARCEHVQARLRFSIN

Cytochrome P450 2D6 = Cytochrome P450 2D6 (Homo sapiens, UniProt P10635); experiment: Inhibition of human CYP2D6 by fluorescence assay; type: ADME; outline: as §1
Cytochrome P450 2D6, sequence (P10635 whole entry): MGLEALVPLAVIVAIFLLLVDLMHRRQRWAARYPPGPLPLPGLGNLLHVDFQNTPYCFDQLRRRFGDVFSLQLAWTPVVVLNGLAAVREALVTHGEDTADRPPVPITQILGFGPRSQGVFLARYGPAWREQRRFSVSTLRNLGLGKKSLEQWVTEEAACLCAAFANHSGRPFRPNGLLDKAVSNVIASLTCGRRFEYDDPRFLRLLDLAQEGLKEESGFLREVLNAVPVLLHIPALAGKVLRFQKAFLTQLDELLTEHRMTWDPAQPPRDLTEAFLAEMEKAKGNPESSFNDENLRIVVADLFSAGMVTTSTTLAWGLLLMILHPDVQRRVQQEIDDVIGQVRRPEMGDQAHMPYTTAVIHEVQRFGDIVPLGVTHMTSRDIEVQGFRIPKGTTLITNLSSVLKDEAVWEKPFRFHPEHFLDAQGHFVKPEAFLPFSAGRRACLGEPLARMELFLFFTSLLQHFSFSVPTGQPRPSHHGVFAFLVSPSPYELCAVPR

EC50 (Glutamate receptor 2 [1]) | logD [2] | solubility kinetic [3] | IC50 [4] | Activity (Glutamate receptor 2 [5]) | IC50 (Cytochrome P450 2C19) | IC50 (Cytochrome P450 2C9) | IC50 (Cytochrome P450 3A4) | AUC(0-t) [6] | Cmax [7] | CL/F [8] | fraction unbound [9] | Brain tissue binding (% bound) (Brain) | Papp [10] | Kp (in vivo; brain and blood) | IC50 (Cytochrome P450 1A2) | Kp (in vivo; brain) | IC50 (Cytochrome P450 2D6) | Compound
2 µM | 2.3 | 118 µg/mL (≈ 336 µM) |  | 107% |  | 7 µM |  | 262 ng·h/mL | 260 ng/mL | 47 mL/min/kg | 0.022 | 98.8% |  | 2.8 |  |  |  | CN(C)C(=O)Cc1ccc(-n2nc(C(F)(F)F)c3c2CCCC3)cc1
39.8 µM | 3 | 57 µg/mL (≈ 133 µM) |  | 84% | 3 µM | 1 µM |  |  |  |  |  |  |  |  |  |  |  | CN(CCc1ccccc1)C(=O)c1ccc(-n2nc(C(F)(F)F)c3c2CCCC3)cc1
31.6 µM | 3.4 | 124 µg/mL (≈ 314 µM) | > 10 µM | 98% |  |  |  |  |  |  |  |  |  |  |  |  |  | O=C(C(F)c1ccc(-n2nc(C(F)(F)F)c3c2CCCC3)cc1)N1CCCC1 (stereo not drawn)
2.51 µM | 3.6 | 62 µg/mL (≈ 176 µM) |  | 98% |  | 8 µM |  |  |  |  |  |  |  |  | 3.5 µM |  |  | CCC(=O)NCc1ccc(-n2nc(C(F)(F)F)c3c2CCCC3)cc1
31.6 µM | 3 | 13 µg/mL (≈ 42.2 µM) |  | 94% |  | 4 µM |  |  |  |  |  |  |  |  | 0.1 µM |  |  | CC(=O)c1ccc(-n2nc(C(F)(F)F)c3c2CCCC3)cc1
31.6 µM | 3.4 | 13 µg/mL (≈ 37.8 µM) |  | 83% |  |  |  |  |  |  |  |  |  |  | 4 µM |  | 6 µM | CS(=O)(=O)c1ccc(-n2nc(C(F)(F)F)c3c2CCCC3)cc1
15.8 µM | 3.2 | 65 µg/mL (≈ 171 µM) |  | 86% |  | 6 µM |  |  |  |  |  |  |  |  |  |  | 8 µM | CCCCN(C)C(=O)c1ccc(-n2nc(C(F)(F)F)c3c2CCCC3)cc1

The next lines start with the compound.

Compound | EC50 (Glutamate receptor 2 [1]) | logD [2] | solubility kinetic [3] | IC50 [4] | Activity (Glutamate receptor 2 [5]) | IC50 (Cytochrome P450 2C19) | IC50 (Cytochrome P450 2C9) | IC50 (Cytochrome P450 3A4) | AUC(0-t) [6] | Cmax [7] | CL/F [8] | fraction unbound [9] | Brain tissue binding (% bound) (Brain) | Papp [10] | Kp (in vivo; brain and blood) | IC50 (Cytochrome P450 1A2) | Kp (in vivo; brain) | IC50 (Cytochrome P450 2D6)
O=S(=O)(NCc1ccc(-n2nc(C(F)(F)F)c3c2CCCC3)cc1)C1CC1 | 10 µM | 3.2 | 12 µg/mL (≈ 30 µM) | > 10 µM | 112% |  |  |  |  |  |  |  |  |  |  |  |  | 
O=C(N1CCCC1)C1(c2ccc(-n3nc(C(F)(F)F)c4c3CCCC4)cc2)CC1 | 31.6 µM | 3.8 | 31 µg/mL (≈ 76.8 µM) |  | 37% | 7 µM | 0.3 µM | 6 µM |  |  |  |  |  |  |  |  |  | 
O=S1(=O)CCCN1Cc1ccc(-n2nc(C(F)(F)F)c3c2CCCC3)cc1 | 10 µM | 3.3 | 12 µg/mL (≈ 30 µM) | > 10 µM | 118% |  |  |  | 364 ng·h/mL | 136 ng/mL | 41 mL/min/kg | 0.032 | 99.5% | 40 ×10⁻⁶ cm/s | 2.5 |  |  | 
O=C1CCCN1Cc1ccc(-n2nc(C(F)(F)F)c3c2CCCC3)cc1F | 1 µM | 3.3 | 88 µg/mL (≈ 231 µM) |  | 112% |  | 9 µM |  | 331 ng·h/mL | 167 ng/mL | 47 mL/min/kg | 0.011 |  | 42 ×10⁻⁶ cm/s |  | 2 µM | 1.3 | 
O=C(Cc1ccc(-n2nc(C(F)(F)F)c3c2CCCC3)cc1F)N1CCCC1 | 1.26 µM | 3.7 | 41 µg/mL (≈ 104 µM) |  | 79% |  | 7 µM |  | 248 ng·h/mL | 111 ng/mL | 55 mL/min/kg | 0.002 | 99.4% |  | 0.3 |  |  | 
